According to ChEMBL document CHEMBL4177753, “Structural Modification of Natural Product Ganomycin I Leading to Discovery of a α-Glucosidase and HMG-CoA Reductase Dual Inhibitor Improving Obesity and Metabolic Dysfunction in Vivo” (J Med Chem, 2018):
Active and inactive are the calls of the source. No cut-off for these calls is given here.

How the values were obtained:
Mus musculus [1] = assay: Hypolipidemic activity in antibiotic-treated ob/ob mouse assessed as decrease in plasma LDL-C levels at 3 mg/kg administered daily via oral gavage for 3 weeks; format: functional, organism-based
Procedure, shortened: (§1)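 Male ob/ob mice pretreated three weeks with ampicillin (1 g/L), vancomycin, neomycin, gentamycin and erythromycin. Groups of n = 8 given 3.0 mg/kg/day orally in soybean vehicle versus vehicle. Plasma and hepatic lipids, fasting glucose, OGTT (glucose 2 g/kg after overnight fast) and HbA1c measured.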

Mus musculus [2] = assay: Toxicity in C57BL/6J mouse assessed as effect on organ coefficients at 30 mg/kg administered daily via oral gavage for 3 months; format: organism-based; settings: in vivo
Procedure, shortened: (§2)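 Long-term safety study in C57BL/6J mice, 20 male and 20 female, sorted by gender, blood glucose and body weight into four groups (n = 10 each). Treated groups of each sex got 30.0 mg/kg daily by oral gavage in soybean vehicle. Vehicle groups got an equal volume of soybean. Dosing ran three months, with behavior, survival, body weight, blood glucose, liver function and organ coefficients recorded.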

Mus musculus [3] = assay: Toxicity in C57BL/6J mouse assessed as effect on plasma ALT levels at 30 mg/kg administered daily via oral gavage for 3 months; format: organism-based; settings: in vivo; procedure, shortened: as §2
Mus musculus [4] = assay: Hypolipidemic activity in ob/ob mouse assessed as decrease in serum total cholesterol levels administered daily via oral gavage for 31 days; format: functional, organism-based
Mus musculus [5] = assay: Hypolipidemic activity in ob/ob mouse assessed as decrease in serum AST levels at 0.3 to 3 mg/kg administered daily via oral gavage for 31 days; format: functional, organism-based
Mus musculus [6] = assay: Reduction of plasma LPS levels in ob/ob mouse at 3 mg/kg administered daily via oral gavage for 31 days by ELISA relative to vehicle-treated control; format: functional; parameters: scale not given: the % may be the effect or the level left
Procedure, shortened: (§3)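 Male ob/ob mice treated daily by gavage (soybean vehicle); plasma LPS and TNF-α quantified by ELISA kits. For antibiotic groups, ob/ob mice first received an oral antibiotic cocktail (ampicillin 1 g/L, vancomycin, neomycin, gentamycin, erythromycin) for three weeks, then 3.0 mg/kg/day; n = 8 per group.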

Mus musculus [7] = assay: Antiobesity activity in ob/ob mouse assessed as reduction in weight gain at 3 mg/kg administered daily via oral gavage for 31 days relative to vehicle-treated control; format: functional; parameters: scale not given: the % may be the effect or the level left
Procedure, shortened: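 Male ob/ob mice, n = 10 per group, grouped by blood glucose and body weight. Daily gavage at 0.3, 1.0 or 3.0 mg/kg in soybean vehicle, with soybean vehicle controls and C57BL/6J controls. Body weight, cumulative food intake, LEE index, fat mass and lean mass recorded. Mean ± SEM, one-way ANOVA with Tukey test.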

Prevotella = assay: Decrease in Prevotella levels in cecum of ob/ob mouse at 3 mg/kg administered daily via oral gavage for 31 days by 16S rRNA gene high-throughput sequencing method; format: functional, organism-based
Procedure, shortened: (§4)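 Male ob/ob mice dosed daily by gavage at 1.0 or 3.0 mg/kg, compared with vehicle group. DNA extracted from about 150 mg caecum contents. 16S rRNA V3–V4 region amplified and sequenced on Illumina HiSeq PE250. Community compared by NMDS/MRPP; discriminant taxa identified by LEfSe.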

Mus musculus [8] = assay: Antiobesity activity in ob/ob mouse assessed as cumulative food intake at 3 mg/kg administered daily via oral gavage for 25 days relative to vehicle-treated control
[9] = Tmax in Sprague-Dawley rat at 2 mg/kg, po; format: ADME, organism-based; settings: in vivo
Procedure, shortened: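 Six male Sprague-Dawley rats (0.21–0.23 kg) dosed orally at 2.0 mg/kg; blood from orbital vein at 0–16 h into heparinized tubes; plasma protein precipitated with methanol plus internal standard. Quantified by UPLC–Q-TOF MS, ESI positive, single ion monitoring (m/z 367.2637); linear range 0.54–107 ng/ml.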

Mus musculus [10] = assay: Antiobesity activity in antibiotic-treated ob/ob mouse assessed as reduction in weight gain at 3 mg/kg administered daily via oral gavage for 3 weeks; format: functional, organism-based
Procedure, shortened: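 Male ob/ob mice given drinking water with ampicillin (1 g/L), vancomycin and other antibiotics for three weeks. Groups of n = 8 were dosed at 3.0 mg/kg/day by mouth in soybean vehicle, alongside non-antibiotic ob/ob groups. Weight gain and food intake recorded.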

Mus musculus [11] = assay: Hypolipidemic activity in ob/ob mouse assessed as decrease in hepatocyte ballooning at 3 mg/kg administered daily via oral gavage for 31 days by oil red O staining-based microscopic method; format: functional, organism-based
Procedure, shortened: (§5)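 Male ob/ob mice dosed by gavage (soybean vehicle); liver and abdominal white adipose tissue fixed in 10% formaldehyde-PBS pH 7.4, paraffin-embedded, sectioned, stained with H&E, Oil Red O or sirius red, and examined by light microscopy.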

Lachnospiraceae = assay: Increase in Lachnospiraceae levels in cecum of ob/ob mouse at 1 to 3 mg/kg administered daily via oral gavage for 31 days by 16S rRNA gene high-throughput sequencing method; format: functional, organism-based
Procedure, shortened: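 Caecum contents (about 150 mg) from ob/ob mice given 1.0 or 3.0 mg/kg by gavage; DNA extracted, 16S rRNA gene V3-V4 region amplified and sequenced on Illumina HiSeq PE250; community compared with vehicle group by NMDS/MRPP and LEfSe.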

[12] = Cmax in Sprague-Dawley rat at 2 mg/kg, po; format: ADME, organism-based; parameters: dose 2 mg/kg, route oral; settings: in vivo
Procedure, shortened: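 Male Sprague-Dawley rats (n = 6, 0.21–0.23 kg), single oral dose 2.0 mg/kg. Orbital blood sampled 0–16 h into heparinized tubes. Plasma was protein-precipitated with methanol, with internal standard added. Quantified by UPLC-ESI(+)-QTOF-MS in SIM mode on a C18 column with a methanol/0.3% formic acid water gradient. Linear range 0.54–107 ng/ml.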

Mus musculus [13] = assay: Reduction of plasma LPS levels in ob/ob mouse at 1 mg/kg administered daily via oral gavage for 31 days by ELISA relative to vehicle-treated control; format: functional; parameters: scale not given: the % may be the effect or the level left; procedure, shortened: as §3
Mus musculus [14] = assay: Hypolipidemic activity in ob/ob mouse assessed as decrease in size of adipocytes in white adipose tissue at 3 mg/kg administered daily via oral gavage for 31 days by hematoxylin-eosin staining-based microscopic method; format: functional, organism-based; procedure, shortened: as §5
Fusobacterium = assay: Decrease in Fusobacterium levels in cecum of ob/ob mouse at 3 mg/kg administered daily via oral gavage for 31 days by 16S rRNA gene high-throughput sequencing method; format: functional, organism-based; procedure, shortened: as §4
Mus musculus [15] = assay: In vivo inhibition of alpha-glucosidase activity in ob/ob mouse assessed as reduction of blood glucose AUC at 0.3 to 3 mg/kg administered daily via oral gavage for 32 days by OMTT; format: functional, organism-based
Procedure, shortened: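 Male ob/ob mice given 0.3–3.0 mg/kg daily by gavage; after overnight fast, sucrose (OSTT) or maltose (OMTT) 4.0 g/kg given orally; blood glucose by glucose meter at 0, 40, 80 and 120 min; AUC calculated from the time course.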

Mus musculus [16] = assay: Hypoglycemic activity in antibiotic-treated ob/ob mouse assessed as decrease in HbA1c levels at 3 mg/kg administered daily via oral gavage for 3 weeks; format: functional, organism-based; procedure, shortened: as §1
Mus musculus [17] = assay: Upregulation of Il10 mRNA expression in ob/ob mouse ileum at 3 mg/kg administered daily via oral gavage for 31 days by RNA-seq analysis; format: functional, organism-based
[18] = Inhibition of rat small intestinal mucosal alpha-glucosidase using p-nitrophenyl-alpha-D-glucopyranoside as substrate by HPLC method
Procedure, shortened: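 Rat intestinal α-glucosidase; after incubation the product 4-nitrophenol is quantified at once by HPLC (gradient from 20% acetonitrile in water with 0.1‰ TFA to 100% acetonitrile over 10 min). Each concentration run 3 times in parallel; % inhibition from peak areas versus control minus control blank; IC50 from the concentration series.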

Q: For CC(C)=CCC/C(C)=C/CCC1=C[C@H](c2ccc(C(C)(C)C)cc2)OC1=O, which Activity (Mus musculus [1]) is on record?
A: The Activity was “inactive”.

Q: And the Activity (Mus musculus [2])?
A: Its Activity is “Non-Toxic”.

Q: What about the Activity (Mus musculus [3]) of the same compound?
A: The Activity was “Non-Toxic”.

Q: What about the Activity (Mus musculus [4]) of the same compound?
A: Its Activity is “Dose-dependent effect”.

Q: And the Activity (Mus musculus [5])?
A: Its Activity is “Active”.

Q: And the Activity (Mus musculus [6])?
A: The Activity was 40.9%.

Q: What about the Activity (Mus musculus [7]) of the same compound?
A: The Activity was 68%.

Q: And the Activity (Prevotella)?
A: Its Activity is “Active”.

Q: And the Activity (Mus musculus [8])?
A: Its Activity is 78%.

Q: What about the Tmax [9] of the same compound?
A: The Tmax was 7 h.

Q: And the Activity (Mus musculus [10])?
A: The Activity was “Active”.

Q: And the Activity (Mus musculus [11])?
A: Its Activity is “Active”.

Q: What about the Activity (Lachnospiraceae) of the same compound?
A: The Activity was “Active”.

Q: What about the Cmax [12] of the same compound?
A: The Cmax was 49.3 ng/mL.

Q: What about the Activity (Mus musculus [13]) of the same compound?
A: Its Activity is 29.8%.

Q: What about the Activity (Mus musculus [14]) of the same compound?
A: Its Activity is “Active”.

Q: What about the Activity (Fusobacterium) of the same compound?
A: Its Activity is “Active”.

Q: And the inhibition (Mus musculus [15])?
A: Its inhibition is “Active”.

Q: What about the Activity (Mus musculus [16]) of the same compound?
A: Its Activity is “inactive”.

Q: And the Activity (Mus musculus [17])?
A: The Activity was “Active”.

Q: And the IC50 [18]?
A: The IC50 was 0.04 µM.
